Measurements from different studies.
Protocols differ between the studies behind these lines. Converted amounts (≈) assume the structure as drawn.
Organism: Mycobacterium tuberculosis variant bovis BCG
Observed: microbial growth

SMILES	test system	setting	endpoint	result
COc1ccc(C=CC(=O)c2ccc(F)cc2)cc1OC	BCG	7 days	MIC	25 µg/mL
C=CC(c1ccc(-c2ccc3cc(OC)ccc3c2)cc1)n1ccnc1 (stereo not drawn)	BCG		MIC50	9.7 µM (≈ 3.3 µg/mL)
Nc1nccnc1C(=O)O	ATCC35734 BCG	5 days	IC50	800 µM
C=CC(c1ccc(-c2ccc3[nH]ccc3c2)cc1)n1ccnc1 (stereo not drawn)	BCG		MIC50	41 µM (≈ 12.3 µg/mL)
COc1ccc(C=CC(=O)c2cccc([N+](=O)[O-])c2)cc1OC	BCG	7 days	MIC	100 µg/mL
CCCNc1cnc(C(=O)O)cn1	ATCC35734 BCG	5 days	IC50	700 µM
c1ccc(COc2ccccc2CNCc2ccncc2)cc1	ATCC35734 BCG		MIC	> 62.5 µM
COc1ccc(C=CC(=O)c2ccc(C)cc2)cc1OC	BCG	7 days	MIC	25 µg/mL
Clc1cccc(COc2ccccc2CNCc2ccncc2)c1	ATCC35734 BCG		MIC	> 62.5 µM
C=CC(c1ccc(-c2ccc(C#N)cc2)cc1)n1ccnc1 (stereo not drawn)	BCG		MIC50	9.2 µM (≈ 2.63 µg/mL)
COc1ccc(C=CC(=O)c2ccc([N+](=O)[O-])cc2)cc1OC	BCG	7 days	MIC	200 µg/mL
NNC(=O)c1ccncc1	ATCC35734 BCG		MIC	≤ 0.25 µM
COc1ccc(C=CC(=O)c2ccccc2C)cc1OC	BCG	7 days	MIC	50 µg/mL
C=CC(c1ccc(-c2ccc(OC)c(OC)c2)cc1)n1ccnc1 (stereo not drawn)	BCG		MIC50	> 100 µM
Fc1ccc(COc2cccc(CNCc3cccnc3)c2)cc1	ATCC35734 BCG		MIC	> 62.5 µM
